Data set [1] relates to SH-SY5Y. In words: Toxicity in retinoic acid-differentiated human SH-SY5Y cells assessed as effect on cell morphology at 10 uM after 24 hrs by trypan blue exclusion method. It counts as cell-based. In outline:
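Retinoic acid-differentiated SH-SY5Y cells (10 μM RA, 7 days) were exposed to 10 μM drug or DMSO without Aβ for 24 h. Neurite morphology was examined by phase-contrast microscopy. Viability was counted by 0.04% trypan blue exclusion.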

The subject of data set [2] is SH-SY5Y. In words: Toxicity in human SH-SY5Y cells at 10 uM by trypan blue exclusion method. The data set is classed as cell-based.
In data set [3] the test system is SH-SY5Y. The experiment in a line: Neuroprotection against beta-amyloid peptide 1-42-induced toxicity in retinoic acid-differentiated human SH-SY5Y cells assessed as lactate dehydrogenase release at 1 uM. The data set is classed as functional. A digest of the protocol: (§1)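 SH-SY5Y cells were differentiated for 7 days with 10 μM retinoic acid until they stopped proliferating and grew neurites. Drug was added 2 h before 10 μM Aβ in serum-free DMEM for 48 h. Released LDH was measured by NADH oxidation (pyruvate 1 mM, NADH 0.2 mM, pH 7.4; […] over 5 min at 25°C). Protection is expressed against Aβ alone, taken as 100% death.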

The subject of data set [4] is SH-SY5Y. In words: Neuroprotection against beta-amyloid peptide 1-42-induced toxicity in human SH-SY5Y cells assessed as lactate dehydrogenase release. It counts as functional, cell-based. In outline: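 Proliferating SH-SY5Y cells were grown in DMEM with 10% FBS at 37°C in 5% CO2, then seeded into 96-well plates. Drug or DMSO was given 2 h before 10 μM Aβ in serum-free DMEM for 48 h. LDH released into the cleared medium was read kinetically as NADH oxidation (50 mM phosphate pH 7.4, 1 mM pyruvate, 0.2 mM NADH; […], 5 min, 25°C). Aβ alone was set as 100% cell death. Mean ± S.E.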

Data set [5] deals with SH-SY5Y. The experiment in a line: Neuroprotection against beta-amyloid peptide 1-42-induced toxicity in retinoic acid-differentiated human SH-SY5Y cells assessed as lactate dehydrogenase release. The data set is classed as functional, cell-based. In outline:
as §1

Data set [6] concerns SH-SY5Y. In words: Neuroprotection against beta-amyloid peptide 1-42-induced toxicity in retinoic acid-differentiated human SH-SY5Y cells assessed as lactate dehydrogenase release at 10 nM. The data set is classed as functional, cell-based. A digest of the protocol:
as §1

Active and inactive are the calls of the source. The rule behind the calls is not given here.

A word on the EC50: it is the concentration needed to bring the measured effect to its halfway point.

As to `CO[C@@H]1[C@@H](O)[C@@H](O)[C@H](Oc2ccc3cc(NC(C)=O)c(=O)oc3c2C)OC1(C)C`, the Activity result in data set [1] is recorded as “Non-toxic”; in data set [3], 70%. Also, the AC50 entry in data set [2] was “Non-toxic”. Also, the EC50 in data set [4] amounted to 1.49 nM.

In the case of `CO[C@@H]1[C@@H](O)[C@@H](O)[C@H](Oc2ccc3cc(NC(=O)CCCCCCC(=O)Nc4cc5ccc(O[C@@H]6OC(C)(C)[C@H](OC)[C@@H](O)[C@H]6O)c(C)c5oc4=O)c(=O)oc3c2C)OC1(C)C`, the Activity entry in data set [1] is given as “Non-toxic”. Also, the AC50 entry in data set [2] is reported as “Non-toxic”. For the same molecule, the EC50 in data set [4] is 4.48 nM.

Turning to `CO[C@@H]1[C@@H](O)[C@@H](O)[C@H](Oc2ccc3cc(NC(C)=O)c(=O)oc3c2)OC1(C)C`, the Activity result in data set [1] was “Non-toxic”. Besides, the EC50 in data set [4] worked out at 4.85 nM.

For `O=C(O)/C=C/c1nn(Cc2ccc(Cl)cc2Cl)c2cc(C(F)(F)F)ccc12`, the outcome in data set [5] was inactive.

Consider `CC1=C(O)C(=O)C=C2C1=CC=C1[C@@]2(C)CC[C@@]2(C)[C@@H]3C[C@](C)(C(=O)O)CC[C@]3(C)CC[C@]12C` [CELASTROL], for which the EC50 in data set [4] is 37.6 nM.

With `O=C(O[C@@H]1Cc2c(O)cc(O)cc2O[C@@H]1c1cc(O)c(O)c(O)c1)c1cc(O)c(O)c(O)c1` [EPIGALOCATECHIN GALLATE], in data set [4], the EC50 was found to be 39.9 nM.

Turning to `CC(=O)O[C@@H]1C[C@H]2C(C)(C)C(=O)C=C[C@]2(C)[C@H]2CC[C@@]3(C)[C@H](c4ccoc4)OC(=O)[C@H]4O[C@]43[C@@]21C` [GEDUNIN], the EC50 in data set [4] is 39 nM.

Take `COC1=C2C[C@@H](C)C[C@H](OC)[C@H](O)[C@@H](C)/C=C(\C)[C@H](OC(N)=O)[C@@H](OC)/C=C\C=C(/C)C(=O)NC(=CC1=O)C2=O` [GELDANAMYCIN]: the Activity entry in data set [1] is recorded as “Toxic”. The outcome in data set [6] was Active. Further, in data set [5], the outcome was inactive. For the same molecule, the concentration for a half-maximal effect (EC50) in data set [4] is 42.7 nM.

On to `CO[C@@H]1[C@@H](OC(N)=O)[C@@H](O)[C@H](Oc2ccc3c(O)c(NC(=O)c4ccc(O)c(CC=C(C)C)c4)c(=O)oc3c2C)OC1(C)C` [NOVOBIOCIN], for which the Activity entry in data set [1] is recorded as “Toxic”. Moreover, the outcome in data set [6] and in data set [5] was Active. Besides, in data set [4], the EC50 is 48.4 nM.

These data come from ChEMBL document CHEMBL1136850, “Neuroprotective activity and evaluation of Hsp90 inhibitors in an immortalized neuronal cell line” (Bioorg Med Chem, 2009).
